Values joined by “and” are separate entries in the source; they are usually repeats but may differ in a detail not shown here. Equal values may be shown once.
Experiments:
[1] = molecular target: T1, cGMP-dependent 3',5'-cyclic phosphodiesterase (Homo sapiens, UniProt O00408); test: Inhibition of cGMP PDE II enzyme in guinea pig at 1E-4M; conditions: Cavia porcellus; target entry is the homologue from another species
Phosphodiesterase 1 [2] = molecular target: T2, Phosphodiesterase 1 (Homo sapiens, UniProt P54750+Q01064+Q14123); test: Inhibition of cGMP PDE I enzyme in guinea pig at 1E-5M concentration; type: protein assay; conditions: Cavia porcellus; target entry is the homologue from another species
Phosphodiesterase 1 [3] = molecular target: T2, Phosphodiesterase 1; test: Inhibition of cGMP PDE I enzyme in guinea pig at 1E-4M; type: protein assay; conditions: Cavia porcellus; target entry is the homologue from another species
Phosphodiesterase 1 [4] = molecular target: T2, Phosphodiesterase 1; test: Inhibition of cAMP PDE I enzyme in guinea pig at 1E-4M; type: protein assay; conditions: Cavia porcellus; target entry is the homologue from another species
Canis familiaris = organism: Canis familiaris; test: Effective dose required to increase myocardial contractility in dog.; type: functional; conditions: Canis lupus familiaris, Myocardium
Summary of the method: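 Anesthetized mongrel dogs (either sex): pentobarbital 35 mg/kg iv, then 5 mg kg⁻¹ h⁻¹ infusion. After 30-min control, compound in saline or dilute HCl/NaOH diluted with saline given iv over 1 min, cumulative half-log doses (typically four to six), 10–30 min apart.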

Phosphodiesterase 3 [5] = molecular target: T3, Phosphodiesterase 3 (Homo sapiens, UniProt Q14432+Q13370); test: Inhibition of cAMP PDE III enzyme in guinea pig at 1E-5M concentration; type: protein assay; conditions: Cavia porcellus; target entry is the homologue from another species
[6] = molecular target: T1, cGMP-dependent 3',5'-cyclic phosphodiesterase; test: Inhibition of cGMP PDE II enzyme in guinea pig at 1E-5M concentration; conditions: Cavia porcellus; target entry is the homologue from another species
Phosphodiesterase 1 [7] = molecular target: T2, Phosphodiesterase 1; test: Inhibition of cAMP PDE I enzyme in guinea pig at 1E-5M concentration; type: protein assay; conditions: Cavia porcellus; target entry is the homologue from another species
[8] = molecular target: T1, cGMP-dependent 3',5'-cyclic phosphodiesterase; test: Inhibition of cAMP PDE II enzyme in guinea pig at 1E-5M concentration; conditions: Cavia porcellus; target entry is the homologue from another species
[9] = molecular target: T1, cGMP-dependent 3',5'-cyclic phosphodiesterase; test: Inhibition of cAMP PDE II enzyme in guinea pig at 1E-4M; conditions: Cavia porcellus; target entry is the homologue from another species
PDE II (Cavia porcellus) = test: Inhibition of cAMP PDE II enzyme in guinea pig at 1E-4M concentration.
Phosphodiesterase 3 [10] = molecular target: T3, Phosphodiesterase 3; test: Inhibition of cAMP PDE III enzyme in guinea pig at 1E-4M concentration.; type: protein assay; conditions: Cavia porcellus; target entry is the homologue from another species
[11] = molecular target: T1, cGMP-dependent 3',5'-cyclic phosphodiesterase; test: Inhibition of PDE II enzyme in guinea pig; design: species or system Cavia porcellus; conditions: target entry is the homologue from another species
[12] = molecular target: T1, cGMP-dependent 3',5'-cyclic phosphodiesterase; test: Inhibition of cGMP PDE II enzyme in guinea pig at 1E-4M concentration; conditions: Cavia porcellus; target entry is the homologue from another species
[13] = Ratio of IC50 values for PDE III and PDE II.
Phosphodiesterase 1 [14] = molecular target: T2, Phosphodiesterase 1; test: Inhibition of cAMP PDE I enzyme in guinea pig at 1E-4M concentration.; type: protein assay; conditions: Cavia porcellus; target entry is the homologue from another species
Phosphodiesterase 3 [15] = molecular target: T3, Phosphodiesterase 3; test: Inhibitory concentration against cAMP PDE III enzyme in guinea pig; type: protein assay, Cavia porcellus; conditions: target entry is the homologue from another species
PDE I (Cavia porcellus) [16] = test: Inhibitory concentration against cAMP PDE I enzyme in guinea pig
PDE I (Cavia porcellus) [17] = test: Inhibitory concentration against cGMP PDE I enzyme in guinea pig
[18] = molecular target: T1, cGMP-dependent 3',5'-cyclic phosphodiesterase; test: Inhibitory concentration against cGMP PDE II enzyme in guinea pig; design: species or system Cavia porcellus; conditions: target entry is the homologue from another species
[19] = Ratio of IC50 values for PDE III and PDE I.
Phosphodiesterase 1 [20] = molecular target: T2, Phosphodiesterase 1; test: Inhibition of cGMP PDE I enzyme in guinea pig at 1E-4M concentration; type: protein assay; conditions: Cavia porcellus; target entry is the homologue from another species
Phosphodiesterase 3 [21] = molecular target: T3, Phosphodiesterase 3; test: Inhibition of cAMP PDE III enzyme in guinea pig at 1E-4M; type: protein assay; conditions: Cavia porcellus; target entry is the homologue from another species
Phosphodiesterase 1 [22] = molecular target: T2, Phosphodiesterase 1; test: Inhibitory concentration against cGMP PDE I enzyme in guinea pig; type: protein assay, Cavia porcellus; conditions: target entry is the homologue from another species
Phosphodiesterase 1 [23] = molecular target: T2, Phosphodiesterase 1; test: Inhibitory concentration against cAMP PDE I enzyme in guinea pig; type: protein assay, Cavia porcellus; conditions: target entry is the homologue from another species
[24] = molecular target: T1, cGMP-dependent 3',5'-cyclic phosphodiesterase; test: Inhibitory concentration against cAMP PDE II enzyme in guinea pig; design: species or system Cavia porcellus; conditions: target entry is the homologue from another species
[25] = molecular target: T1, cGMP-dependent 3',5'-cyclic phosphodiesterase; test: Inhibition of cGMP PDE II enzyme in guinea pig at 10e-4 M; conditions: Cavia porcellus, target entry is the homologue from another species

T1 sequence (O00408 whole entry): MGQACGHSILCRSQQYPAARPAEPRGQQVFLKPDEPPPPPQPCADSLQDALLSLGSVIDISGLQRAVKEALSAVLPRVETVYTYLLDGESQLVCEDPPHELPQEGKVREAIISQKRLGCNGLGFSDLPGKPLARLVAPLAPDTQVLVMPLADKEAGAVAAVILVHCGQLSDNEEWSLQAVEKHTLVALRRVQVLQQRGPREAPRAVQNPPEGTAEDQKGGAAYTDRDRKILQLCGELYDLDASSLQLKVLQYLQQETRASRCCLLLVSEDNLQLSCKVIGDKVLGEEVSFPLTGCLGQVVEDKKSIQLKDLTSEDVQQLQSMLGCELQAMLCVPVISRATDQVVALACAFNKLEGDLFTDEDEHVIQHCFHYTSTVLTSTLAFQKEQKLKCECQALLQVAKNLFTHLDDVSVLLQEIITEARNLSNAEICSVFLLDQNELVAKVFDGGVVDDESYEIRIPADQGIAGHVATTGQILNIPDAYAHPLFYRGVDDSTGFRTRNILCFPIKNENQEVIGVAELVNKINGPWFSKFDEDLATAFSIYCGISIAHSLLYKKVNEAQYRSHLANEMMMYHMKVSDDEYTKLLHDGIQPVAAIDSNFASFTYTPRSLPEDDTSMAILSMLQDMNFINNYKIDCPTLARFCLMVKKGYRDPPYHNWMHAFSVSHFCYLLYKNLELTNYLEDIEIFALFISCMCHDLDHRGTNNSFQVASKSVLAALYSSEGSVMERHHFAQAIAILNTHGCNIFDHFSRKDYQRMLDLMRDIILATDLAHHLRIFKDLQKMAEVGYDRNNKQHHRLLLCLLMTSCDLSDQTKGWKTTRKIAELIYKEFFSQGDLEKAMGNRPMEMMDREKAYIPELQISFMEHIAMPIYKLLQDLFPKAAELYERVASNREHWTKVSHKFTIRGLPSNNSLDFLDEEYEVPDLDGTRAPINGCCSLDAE

CC1CC(O)=NN=C1c1ccc(-n2ccnc2)cc1 (stereo not drawn) [CI-930] showed an inhibition [1] of 23%, an inhibition (Phosphodiesterase 1 [2]) of 9% and an inhibition (Phosphodiesterase 1 [3]) of 12%. It also gave an inhibition (Phosphodiesterase 1 [4]) of 9%, an ED50 (Canis familiaris) of 0.013 mg/kg and an inhibition (Phosphodiesterase 3 [5]) of 69%. The inhibition [6] was 7%, the inhibition (Phosphodiesterase 1 [7]) was 3% and the inhibition [8] was 5%. For the same compound, the inhibition [9] was 18%.

O=C1CCC(c2ccc(-n3cncn3)cc2)=NN1 gave an inhibition [1] of 24%, an inhibition (Phosphodiesterase 1 [2]) of 6% and an inhibition (PDE II (Cavia porcellus)) of 20%. The inhibition (Phosphodiesterase 3 [10]) was 51%, the inhibition (Phosphodiesterase 3 [5]) was 33% and the inhibition [6] was 7%. It also gave an inhibition (Phosphodiesterase 1 [7]) of 7% and an inhibition [8] of 6%.

In the case of Nc1cc(-c2ccc(-n3ccnc3)cc2)nnc1O, the inhibition (Phosphodiesterase 1 [2]) is reported as 7%, the inhibition (PDE II (Cavia porcellus)) is reported as 44% and the IC50 [11] is reported as 110 µM. For the same compound, the inhibition [12] was 51%, the Ratio [13] was 200 and the inhibition (Phosphodiesterase 3 [10]) was 64%. The inhibition (Phosphodiesterase 1 [14]) was 20%, the ED50 (Canis familiaris) was 0.3 mg/kg and the inhibition (Phosphodiesterase 3 [5]) was 41%. For the same compound, the inhibition [6] was 10%, the IC50 (Phosphodiesterase 3 [15]) was 22 µM and the IC50 (PDE I (Cavia porcellus) [16]) was greater than 500 µM. For the same compound, the IC50 (PDE I (Cavia porcellus) [17]) was greater than 500 µM, the IC50 [18] was 88 µM and the inhibition (Phosphodiesterase 1 [7]) was 6%. It also gave a Ratio [19] of less than 44, an inhibition [8] of 13% and an inhibition (Phosphodiesterase 1 [20]) of 28%.

With CC1CC(c2ccc(-n3ccnc3)cc2)=NNC1=O (stereo not drawn) the inhibition [1] was 26%, the inhibition (Phosphodiesterase 1 [2]) was 2% and the inhibition (Phosphodiesterase 3 [21]) was 63%. For the same compound, the IC50 (Phosphodiesterase 1 [22]) was greater than 1000 µM, the inhibition (Phosphodiesterase 1 [3]) was 8% and the inhibition (Phosphodiesterase 1 [4]) was 8%. It also gave an ED50 (Canis familiaris) of 1 mg/kg, an inhibition (Phosphodiesterase 3 [5]) of 25% and an inhibition [6] of 7%. For the same compound, the IC50 (Phosphodiesterase 3 [15]) was 43 µM, the IC50 (Phosphodiesterase 1 [23]) was greater than 1000 µM and the inhibition (Phosphodiesterase 1 [7]) was 0%. The inhibition [8] was 15% and the inhibition [9] was 27%.

With O=C1CCC(c2ccc(-n3ccnc3)cc2)=NN1 [IMAZODAN] the inhibition [1] was 20%, the inhibition (Phosphodiesterase 1 [2]) was 3% and the inhibition (Phosphodiesterase 3 [10]) was 76%. It also gave an inhibition (Phosphodiesterase 1 [14]) of 8%, an ED50 (Canis familiaris) of 0.045 mg/kg and an inhibition (Phosphodiesterase 3 [5]) of 57%. It also gave an inhibition [6] of 7%, an inhibition (Phosphodiesterase 1 [7]) of 3% and an inhibition [8] of 4%. For the same compound, the inhibition (Phosphodiesterase 1 [20]) was 10% and the inhibition [9] was 17%.

For O=C1CCC(c2cccc(-n3ccnc3)c2)=NN1, the inhibition (Phosphodiesterase 1 [2]) was 3%, the inhibition (PDE II (Cavia porcellus)) was 21% and the inhibition [12] was 28%. It also gave a Ratio [13] of 121, an inhibition (Phosphodiesterase 3 [10]) of 65% and an inhibition (Phosphodiesterase 1 [14]) of 9%. The ED50 (Canis familiaris) was 0.3 mg/kg, the inhibition (Phosphodiesterase 3 [5]) was 28% and the IC50 [24] was 330 µM. For the same compound, the inhibition [6] was 10%, the IC50 (Phosphodiesterase 3 [15]) was 40 µM and the IC50 (PDE I (Cavia porcellus) [16]) was 930 µM. It also gave an IC50 (PDE I (Cavia porcellus) [17]) greater than 1000 µM, an IC50 [18] of 340 µM and an inhibition (Phosphodiesterase 1 [7]) of 6%. It also gave a Ratio [19] of 43, an inhibition [8] of 10% and an inhibition (Phosphodiesterase 1 [20]) of 8%.

Work on O=C1CCC(c2ccc(-n3cnc4ccccc43)cc2)=NN1 yielded an inhibition (Phosphodiesterase 1 [2]) of 9%, an inhibition (PDE II (Cavia porcellus)) of 67% and an inhibition [12] of 70%. For the same compound, the Ratio [13] was 28.5, the inhibition (Phosphodiesterase 3 [10]) was 88% and the inhibition (Phosphodiesterase 1 [14]) was 25%. The ED50 (Canis familiaris) was 0.1 mg/kg, the inhibition (Phosphodiesterase 3 [5]) was 66% and the IC50 [24] was 42 µM. It also gave an inhibition [6] of 24%, an IC50 (Phosphodiesterase 3 [15]) of 1.2 µM and an IC50 (PDE I (Cavia porcellus) [16]) of 280 µM. The IC50 (PDE I (Cavia porcellus) [17]) was 220 µM, the IC50 [18] was 34 µM and the inhibition (Phosphodiesterase 1 [7]) was 9%. It also gave a Ratio [19] of 4.3, an inhibition [8] of 24% and an inhibition (Phosphodiesterase 1 [20]) of 36%.

In the case of Cc1nccn1-c1ccc(C2=NNC(=O)CC2)cc1, the inhibition (Phosphodiesterase 1 [2]) is reported as 0%, the inhibition (PDE II (Cavia porcellus)) is reported as 19% and the Ratio [13] is reported as 5.4. The inhibition (Phosphodiesterase 3 [10]) was 64%, the inhibition (Phosphodiesterase 1 [14]) was 16% and the ED50 (Canis familiaris) was 0.3 mg/kg. For the same compound, the inhibition (Phosphodiesterase 3 [5]) was 57%, the IC50 [24] was 420 µM and the inhibition [6] was 4%. The inhibition [25] was 22%, the IC50 (Phosphodiesterase 3 [15]) was 2.3 µM and the IC50 (PDE I (Cavia porcellus) [16]) was 790 µM. It also gave an IC50 (PDE I (Cavia porcellus) [17]) of 530 µM, an IC50 [18] of 380 µM and an inhibition (Phosphodiesterase 1 [7]) of 1%. The Ratio [19] was 2.9, the inhibition [8] was 8% and the inhibition (Phosphodiesterase 1 [20]) was 18%.

With Nc1cc(-c2ccncc2)c[nH]c1=O [INAMRINONE] the IC50 (Phosphodiesterase 1 [22]) was greater than 1000 µM, the IC50 [24] was 720 µM and 580 µM and the IC50 (Phosphodiesterase 1 [23]) was greater than 1000 µM.

Work on Oc1ccc(-c2ccc(-n3ccnc3)cc2)nn1 yielded an inhibition (Phosphodiesterase 1 [2]) of 6%, an IC50 (Phosphodiesterase 1 [22]) of 580 µM and an inhibition [12] of 27%. It also gave an inhibition (Phosphodiesterase 3 [10]) of 80%, an inhibition (Phosphodiesterase 1 [14]) of 17% and an ED50 (Canis familiaris) of 0.11 mg/kg. The inhibition (Phosphodiesterase 3 [5]) was 56%, the inhibition [6] was 11% and the IC50 (Phosphodiesterase 3 [15]) was 7.2 µM. It also gave an IC50 (Phosphodiesterase 1 [23]) of 660 µM, an inhibition (Phosphodiesterase 1 [7]) of 4% and an inhibition (Phosphodiesterase 1 [20]) of 15%.

CC1CC(=O)NN=C1c1ccc(-n2cnc3c2CCCC3)cc1 (stereo not drawn) [TETRAHYDROBENXIMIDAZOLE] gave an inhibition (Phosphodiesterase 1 [2]) of 17%, an inhibition (PDE II (Cavia porcellus)) of 65% and an inhibition [12] of 68%. It also gave a Ratio [13] of 3.2, an inhibition (Phosphodiesterase 3 [10]) of 90% and an inhibition (Phosphodiesterase 1 [14]) of 57%. It also gave an ED50 (Canis familiaris) of 0.025 mg/kg, an inhibition (Phosphodiesterase 3 [5]) of 64% and an IC50 [24] of 46 µM. The inhibition [6] was 21%, the IC50 (Phosphodiesterase 3 [15]) was 0.15 µM and the IC50 (PDE I (Cavia porcellus) [16]) was 75 µM. For the same compound, the IC50 (PDE I (Cavia porcellus) [17]) was 85 µM, the IC50 [18] was 43 µM and the inhibition (Phosphodiesterase 1 [7]) was 13%. For the same compound, the Ratio [19] was 2, the inhibition [8] was 21% and the inhibition (Phosphodiesterase 1 [20]) was 54%.

From ChEMBL document CHEMBL1123632, “Cardiotonic agents. 7. Inhibition of separated forms of cyclic nucleotide phosphodiesterase from guinea pig cardiac muscle by 4,5-dihydro-6-[4-(1H-imidazol-1-yl)phenyl]-3(2H)-pyridazinones and related compounds. Structure-activity relationships and correlation with in vivo positive inotropic …” (J Med Chem, 1987)
